Screens as filed in PubChem.
Lipid droplet: modulators of hepatic lipid droplet formation | AML12 mouse hepatocytes, oleate lipid droplets, BODIPY imaging | inhibition, % at 6.5 µM | 240,000 tested, 0.4% active;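 active = lipid droplet intensity inhibited by at least 50%, with more than 500 cells counted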
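System: AML12 hepatocytes (mouse). Probe or stimulus: oleic acid at 100 µM to induce lipid droplet formation. Times: overnight treatment with compound plus oleate. Detection: Image-based BODIPY and DAPI two-channel analysis. Evaluation: percent inhibition of filter-corrected integrated lipid droplet intensity per well.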
NPR1 activator: GC-A (human) enzyme activation | P16066 | HEK293 GC-A cells, cGMP TR-FRET, EC30 ANP; 0% at EC30 ANP, 100% saturating ANP | activation, % at 10 µM | 370,000 tested, 0.14% active | AID 1671463; in the data active = activation above about 40%
GC-B act: GC-B (human) receptor activation; P20594; HEK293-GC-B cells, CNP EC30, cGMP TR-FRET; 0% at EC30 CNP, 100% saturating CNP; activation, % at 10 µM; 370,000 tested, 0.11% active; AID 1920062;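 active = activation at 10 µM reaching about 35% in either raw or pattern-adjusted values, limit read from the data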
NR3A LBD binder: NR3A (human) ligand-binding domain modulation | Tm shift relative to glycine control, % at 25 µM | NR3A LBD differential scanning fluorimetry, Tm shift; 0% = protein alone, 100% = glycine-bound protein | 340,000 tested, 2.5% active;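 active = melting temperature shift of at least 10% of the positive control shift, at one fixed dose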
GASC-1 inh: human JMJD2C demethylase inhibition. Q9H3R0. GST-JMJD2C(1-420) H3K9me3 demethylation, DELFIA europium. inhibition, % at 2.35 µM. 330,000 tested, 0.069% active. AID 2099;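 active = more than half of a compound's replicate wells show inhibition beyond 50%, single wells judged on their own value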;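 also: signal counts dimethyl H3K9 product captured on neutravidin plate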
Target sequence (Q9H3R0 1-420 limits assumed): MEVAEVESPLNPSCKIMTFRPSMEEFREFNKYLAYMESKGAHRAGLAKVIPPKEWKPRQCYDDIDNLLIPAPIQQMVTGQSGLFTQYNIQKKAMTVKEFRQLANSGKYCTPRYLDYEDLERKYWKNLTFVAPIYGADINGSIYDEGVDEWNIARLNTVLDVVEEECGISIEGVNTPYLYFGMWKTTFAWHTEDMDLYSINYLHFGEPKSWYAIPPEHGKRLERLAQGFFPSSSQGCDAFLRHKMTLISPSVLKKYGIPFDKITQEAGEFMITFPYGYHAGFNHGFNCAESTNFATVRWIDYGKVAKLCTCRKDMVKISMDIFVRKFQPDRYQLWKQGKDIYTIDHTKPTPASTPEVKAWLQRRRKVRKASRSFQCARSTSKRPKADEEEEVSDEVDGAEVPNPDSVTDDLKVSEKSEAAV
aDG glyco act: increases alpha dystroglycan glycosylation; 360,000 tested, 0.22% active; Pro5-aDG cells, alpha-DG glycosylation AlphaScreen (IIH6); 0% Pro5, 100% B10-LARGE cell signal; activation, % at 10 µM;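 active = activation of at least 8% versus controls, or a plate z-score of at least 8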;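 also: Pro5 are CHO cells carrying HIG-tagged alpha-DG that lacks glycosylation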
Lipid drop inh: confirmation of inhibitors of hepatic lipid droplet formation; shares compounds with Lipid droplet; AML12 mouse hepatocytes, BODIPY lipid droplet imaging; droplets induced with 100 µM oleic acid; inhibition, % at 5.2 µM; 870 tested, 65% active; AID 463183;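 active = inhibition of lipid droplet metric at least 50%, with more than 300 cells in each of four replicates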
AML12 cytotox: toxic to AML12 mouse hepatocytes in counter-screen | shares compounds with Lipid droplet | DAPI nuclear morphology cytotoxicity imaging; hits give high values; cells fed 100 µM oleate overnight | z-score at 5 µM | 870 tested, 3% active | AID 463200; in the data active = z-score above about 6.3;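 also: compound exposure lasted overnight at 37 °C before fixation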
AML12 tox conf: AML12 hepatocyte cytotoxicity, confirmed. AID 463219. shares compounds with Lipid droplet. AML12 mouse hepatocyte viability, ATP luminescence; cells loaded with 100 µM oleic acid. 530 tested, under 10 active. cytotoxicity, % at 50 µM;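 active = cytotoxicity above 50% in each of four replicates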;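 also: compound exposure lasted overnight at 37 °C before the ATP read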
Each line names hits and unclear results; the compound was inactive in the other large screens (follow-up assays come after a bar, where shown). In the library only some 3% were active in any assay of this set; here they are far more common.

CCC(C)(C)NC(=O)C(c1ccc(OC)cc1)N(Cc1ccccc1)C(=O)CCC(=O)Nc1cc(C)on1 (stereo unspecified)	Lipid droplet 54 | Lipid drop inh 92 | AML12 cytotox inactive | AML12 tox conf inactive
COc1n[nH]c(C(=O)Nc2cc(F)ccc2C)c1[N+](=O)[O-]	Lipid droplet 55 | Lipid drop inh inactive | AML12 cytotox inactive
COc1ccc(-c2c(C#Cc3ccsc3)c3cc(-c4cccc5[nH]ccc45)ccc3n2C)cc1	none (no result: Lipid droplet)
CC(=O)c1cccc(N=Nc2c(-c3ccccc3)[nH]n(-c3ccccc3)c2=O)c1	Lipid droplet 101 | Lipid drop inh 110 | AML12 cytotox inactive | AML12 tox conf inactive
COCCNC(=S)N1CCc2cc(OC)c(OC)cc2C1COc1cc(C)cc(C)c1 (stereo unspecified)	Lipid droplet 62 | Lipid drop inh 90 | AML12 cytotox inactive | AML12 tox conf inactive
O=C(Nc1cccc(C(F)(F)F)c1)OC1CC2CC1[C@H]1CCCCN1[C@H]2Cc1ccccc1 (stereo partly specified)	none (no result: Lipid droplet, NR3A LBD binder, GASC-1 inh, aDG glyco act)
COc1ccc(C(C(=O)NC(C)(C)C)N(Cc2ccccc2)C(=O)CCC(=O)Nc2cc(C)on2)cc1 (stereo unspecified)	Lipid droplet 66 | Lipid drop inh 70 | AML12 cytotox inactive | AML12 tox conf inactive
COc1ccc(C(C(=O)NC(C)(C)C)N(CC2CCCO2)C(=O)CCC(=O)Nc2cc(C)on2)cc1 (stereo unspecified)	Lipid droplet 58 | Lipid drop inh 90 | AML12 cytotox inactive | AML12 tox conf inactive
CC(C)Oc1ccc(C(=O)Nc2ccc(N3CCN(C(=O)c4ccco4)CC3)cc2)cc1	Lipid droplet 69 | Lipid drop inh inactive | AML12 cytotox inactive | AML12 tox conf inactive
O=C(NCc1csc2ccc(Cl)cc12)Nc1cccc2ccccc12	none
Cc1ccc(C(C)C)c(OCC(=O)NC2CCN(C)CC2)c1	none
C[C@H]1COc2cc(NCCO)ccc2S(=O)(=O)N1	none (no result: Lipid droplet, NR3A LBD binder, GASC-1 inh, aDG glyco act)
COc1cccc(CNS(=O)(=O)c2ccc(S(=O)(=O)NC3CC3)cc2)c1	Lipid droplet 80 | Lipid drop inh 108 | AML12 cytotox inactive | AML12 tox conf inactive
Cc1oc2ccc(O)cc2c1C(=O)c1ccc(F)cc1	none (no result: Lipid droplet)
CCOc1ccccc1NC(=O)N1CCC(C(=O)c2ccc(F)cc2)CC1	Lipid droplet 59 | Lipid drop inh 95 | AML12 cytotox inactive | AML12 tox conf inactive
CN(C)S(=O)(=O)c1cccc(NC(=O)c2cccc(N3C(=O)CCC3=O)c2)c1	none (no result: Lipid droplet, GASC-1 inh)
COC(=O)/C(=C\c1ccc2c(c1)c1ccccc1n2C)NC(=O)c1ccccc1	Lipid droplet 52 | Lipid drop inh 93 | AML12 cytotox inactive | AML12 tox conf inactive
COc1ccccc1NC(=O)N1CCCC1C(=O)Nc1ccc2c(c1)OCO2 (stereo unspecified)	Lipid droplet 71 | Lipid drop inh 71 | AML12 cytotox inactive | AML12 tox conf inactive
CCOc1ccc(CCNC(=O)CN2C(=O)NC3(CCCCC3C)C2=O)cc1OCC (stereo unspecified)	none (no result: Lipid droplet)
O=C(Oc1ccc(/C=N/NC(=O)c2ccccn2)cc1)c1cccc(Br)c1	none
COc1ccc(C2(c3ccc(OC)cc3)NC(=O)N(CC(=O)Nc3cc(C)ccc3OC)C2=O)cc1	Lipid droplet 86 (no result: GASC-1 inh) | Lipid drop inh 106 | AML12 cytotox inactive | AML12 tox conf inactive
CCOc1ccc(CCNC(=O)COC(=O)/C=C/c2ccc(OCC#N)c(OC)c2)cc1OCC	Lipid droplet 63 | Lipid drop inh 103 | AML12 cytotox inactive | AML12 tox conf inactive
COC(=O)C1CN(Cc2cn(CCOC(C)=O)nn2)CCS(=O)(=O)N1Cc1ccc(C)cc1 (stereo unspecified)	none (no result: Lipid droplet, NR3A LBD binder, GASC-1 inh, aDG glyco act)
COc1ccc(CSc2nnc(SCC(=O)Nc3ccccc3-c3ccccc3)s2)cc1	none (no result: Lipid droplet, NR3A LBD binder, GASC-1 inh, aDG glyco act)
CC(C)C[C@H](NC(=O)c1ccccn1)C(=O)N1CCC[C@H]1C(=O)NCc1ccccc1	none (no result: Lipid droplet, NR3A LBD binder, GASC-1 inh, aDG glyco act)
CC(C)CCN(C)C1CCN(C(=O)Nc2ccc(Cl)cc2)CC1	none (no result: Lipid droplet, NR3A LBD binder, GASC-1 inh, aDG glyco act)
COc1ccc(C)cc1NC(=O)Nc1ccc(C(=O)N2CCCC2)cc1	Lipid droplet 70 | Lipid drop inh 95 | AML12 cytotox inactive | AML12 tox conf inactive
NC1=C(Cl)C(=O)c2ccc(S(N)(=O)=O)cc2C1=O	none (no result: Lipid droplet, GASC-1 inh)
Cc1occc1C(=O)N/N=C/c1ccc(OCc2ccccc2)cc1	Lipid droplet 60, NR3A LBD binder 35 | Lipid drop inh inactive | AML12 cytotox inactive
CC(C)COc1cccc(-c2cc(C(=O)Nc3ccon3)c3ccccc3n2)c1	Lipid droplet 50 | Lipid drop inh 81 | AML12 cytotox inactive | AML12 tox conf inactive
O=S1(=O)c2ccc(N3CC[C@@H](O)C3)cc2O[C@H]2CCN1C2	none (no result: Lipid droplet, NR3A LBD binder, GASC-1 inh, aDG glyco act)
CCOc1ccc(C(=O)NC(Cc2ccccc2)C(=O)OC)cc1 (stereo unspecified)	none (no result: Lipid droplet)
CC(C)OC(=O)/C(=C/c1ccc2c(c1)c1ccccc1n2C)NC(=O)c1ccccc1	Lipid droplet 53 | Lipid drop inh 96 | AML12 cytotox inactive | AML12 tox conf inactive
O=C(c1ccccc1)c1nn(-c2ccc(Cl)cc2)c(=O)cc1C(F)(F)F	none (no result: Lipid droplet)
O=C(Nc1cc(S(=O)(=O)N2CCOCC2)ccc1O)c1ccc(S(=O)(=O)N2CCCCC2)cc1	none (no result: Lipid droplet)
CCOc1ccc(CCNC(=O)Cn2c(-c3nonc3N)nc3ccccc32)cc1OCC	Lipid droplet 75 (no result: GASC-1 inh) | Lipid drop inh 101 | AML12 cytotox inactive | AML12 tox conf inactive
COCCCNC(=O)c1cc2cc(Br)ccc2oc1=O	none (no result: GASC-1 inh)
O=C(O)CC1Cc2ccccc2C1C(=O)O (stereo unspecified)	none (no result: Lipid droplet, GASC-1 inh)
CCOC(=O)c1nc(Nc2ccccc2)c2ccccc2n1	none
Cc1ccc(C)c(C(=O)N2CCN(c3ncccn3)CC2)c1	Lipid droplet 57 | Lipid drop inh inactive | AML12 cytotox inactive
COc1ccc(C)cc1NC(=O)C/C(C)=N/NC(=O)Cc1cccc2ccccc12	Lipid droplet 72 | Lipid drop inh 70 | AML12 cytotox inactive | AML12 tox conf inactive
